Measured values as given in ChEMBL document CHEMBL1152729, “Ceramides: branched alkyl chains in the sphingolipid siblings of diacylglycerol improve biological potency” (Bioorg Med Chem, 2009).

Key:
MCF7 = assay: Cytotoxicity against human MCF7 cells after 24 hrs by CellTiter-Blue assay; type: functional, cell-based; settings: MCF7, 24 h
Method in brief: (§1)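 MCF-7 or MDA-MB231 cells kept in DMEM with 10% FBS and penicillin-streptomycin. The cells were exposed for 24 h to serial dilutions of compound, diluted in medium at 37 °C from 50 mM DMSO stocks. Viability was read by resazurin-to-resorufin fluorescence at 560/590 nm ex/em and normalized to the no-drug control. Dose-response fits gave IC50s, averaged over three experiments ± SD.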

SUP-T1 [1] = assay: Induction of early apoptosis in human SupT1 cells after 24 hrs using annexin V-FITC staining by FACS; type: functional, cell-based
Method in brief: (§2)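 SupT1 cells treated for 24 h at different compound concentrations, then harvested and washed in PBS. Phosphatidylserine exposure was detected by Annexin V-FITC staining and flow cytometry. Brightly stained cells were counted as apoptotic.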

SUP-T1 [2] = assay: Induction of apoptosis in human SupT1 cells after 24 hrs using DiOC6 staining by FACS; type: functional, cell-based
Method in brief: (§3)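 SupT1 cells exposed to varying compound concentrations for 24 h, then collected and PBS-washed. Mitochondrial depolarization was detected by 10 μM DiOC6 staining and flow cytometry. Cells with reduced DiOC6 staining were gated as apoptotic.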

NHDF = assay: Cytotoxicity against NHDF after 24 hrs by CellTiter-Blue assay; type: cell-based; settings: Homo sapiens
Method in brief: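 Normal human dermal fibroblasts grown in fibroblast medium and treated for 24 h with serial compound dilutions. Viability was measured by resorufin fluorescence (560/590 nm ex/em) as percent of the no-drug control. IC50 was taken from the dose-response fit as a single determination.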

SUP-T1 [3] = assay: Cytotoxicity against human SupT1 cells after 24 hrs by CellTiter-Blue assay; type: functional, cell-based
Method in brief: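 SupT1 cells cultured in RPMI with 10% FBS and penicillin-streptomycin, then incubated 24 h with serially diluted compound from 50 mM DMSO stocks. CellTiter-Blue resazurin reduction was read at 560/590 nm and normalized to the no-drug control as percent viability. IC50s came from the fitted dose-response curve of each experiment and were averaged over three experiments ± SD.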

SUP-T1 [4] = assay: Induction of early apoptosis in human SupT1 cells at 50 uM after 24 hrs using annexin V-FITC staining by FACS; type: functional; method in brief: as §2
SK-BR-3 = assay: Cytotoxicity against human SKBR3 cells after 24 hrs by CellTiter-Blue assay; type: functional, cell-based; settings: SK-BR-3, 24 h
Method in brief: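 SKBR3 breast cancer cells grown in DMEM with 10% FBS and penicillin-streptomycin. The cells were treated for 24 h with serial compound dilutions made in 37 °C medium from 50 mM DMSO stocks. Resorufin fluorescence (560/590 nm ex/em) was expressed as percent of the untreated control. Curve fitting gave IC50s, with the mean of three repeats ± SD.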

SUP-T1 [5] = assay: Induction of apoptosis in human SupT1 cells at 50 uM after 24 hrs using DiOC6 staining by FACS; type: functional; method in brief: as §3
MDA-MB-231 = assay: Cytotoxicity against human MDA-MB-231 cells after 24 hrs by CellTiter-Blue assay; type: functional, cell-based; settings: MDA-MB-231, 24 h; method in brief: as §1
SUP-T1 [6] = assay: Induction of apoptosis in human SupT1 cells at 25 uM after 24 hrs using DiOC6 staining by FACS; type: functional; method in brief: as §3
SUP-T1 [7] = assay: Induction of early apoptosis in human SupT1 cells at 25 uM after 24 hrs using annexin V-FITC staining by FACS; type: functional; method in brief: as §2

SMILES	IC50 (MCF7) [µM]	Activity (SUP-T1 [1])	Activity (SUP-T1 [2])	IC50 (NHDF) [µM]	IC50 (SK-BR-3) [µM]	IC50 (MDA-MB-231) [µM]	IC50 (SUP-T1 [3]; Homo sapiens, SUP-T1, 24 h) [µM]	further results
CCCCCCCCCCCCC/C=C/[C@@H](O)[C@H](CO)NC(C)=O (stereo in doubt; 1)	45.4	Dose-dependent effect	Dose-dependent effect	66.5	49.2	35.4		IC50 (SUP-T1 [3]; sup-t1): 41.4 µM; Activity (SUP-T1 [4]): 42.33%; Activity (SUP-T1 [5]): 56.14%
CCCCCCCCCCCC[C@@H](O)[C@H](CO)NC(=O)CC(CC(C)C)CC(C)C							76.3	
CCCCCCCCCCC(=O)N[C@@H](CO)[C@H](O)/C=C/CC(CC(C)C)CC(C)C	16.3	Dose-dependent effect	Dose-dependent effect	45.4	10.2	22.4	15.5	Activity (SUP-T1 [6]): 75.15%; Activity (SUP-T1 [7]): 66.16%
CCCCCCCCCCCCC/C=C/[C@@H](O)[C@H](CO)NC(=O)CCCCC							48	
CCCCCCCCCC/C=C/[C@@H](O)[C@H](CO)NC(=O)CC(CC(C)C)CC(C)C							29.1	
CCCCCC(=O)N[C@@H](CO)[C@H](O)/C=C/CC(CC(C)C)CC(C)C							52.9	
